Key:
Assay type in all cases: ADME, organism-based
[1] = Area under the curve at a concentration of 60 mg/kg perorally in rats along with control; parameters: dose 60 mg/kg, route oral; settings: rat, in vivo, po, read-out: AUC 120 (converted)
Summary of the method: (§1)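 Cannulated male Sprague–Dawley rats (300–350 g), fasted 15 h, given 60 mg/kg by oral gavage under light O2/CO2 anaesthesia in 1 mL 5% DMSO/water at pH 8. Arterial plasma sampled 0–120 min and assayed by fluorescence polarization immunoassay. Cmax is observed; AUC0–120 is trapezoidal. F = AUCpo·dose_iv/(AUCiv·dose_po)×100, using iv 3 mg/kg. Mean ± SEM, 4–5 rats.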

[2] = Oral bioavailability in rat (dose 60 mg/kg p.o.); settings: in vivo; summary of the method: as §1
[3] = Maximum plasma concentration at a concentration of 60 mg/kg perorally in rats along with control; parameters: dose 60 mg/kg, route oral; settings: rat, po; summary of the method: as §1
Rattus norvegicus = test: Bioavailability in rat (dose 3 mg/kg i.v.); settings: in vivo, iv
[4] = Area under the curve at a concentration of 3 mg/kg in rats, intravenously; parameters: dose 3 mg/kg, route intravenous; settings: rat, in vivo, iv, read-out: AUC 120 (converted)
Summary of the method: (§2)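 Male Sprague–Dawley rats (300–350 g) with femoral artery cannula, dosed next day at 3 mg/kg in 0.3 mL heparinized saline via lateral tail vein. Arterial blood drawn at 0, 5, 10, 15, 30, 60, 90, 120 min, and plasma frozen at –70 °C. Gentamicin measured by fluorescence polarization immunoassay (LOD 0.30 μg/mL). Cmax is the observed value; AUC0–120 by linear trapezoidal rule. Mean ± SEM, 4–5 rats.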

[5] = Maximum plasma concentration at a concentration of 3 mg/kg in rats, intravenously; parameters: dose 3 mg/kg, route intravenous; settings: rat, iv; summary of the method: as §2

AUC [1] | bioavailability ([2]; read-out: Bioavailabiility) | Cmax [3] | Bioavailabiility (Rattus norvegicus) | AUC [4] | Cmax [5] | bioavailability [2] | F (Rattus norvegicus) | Compound
1180 ng·h/mL | 1.4% | 770 ng/mL | 100% | 4180 ng·h/mL | 8190 ng/mL |  |  | CN[C@@H]1C(O)[C@H](O[C@@H]2C(O)C(O[C@H]3OC(CN)CCC3N)[C@@H](N)C[C@H]2N)OC[C@@H]1O.O=S(=O)(O)O (stereo partly drawn)
1180 ng·h/mL |  | 770 ng/mL |  | 4180 ng·h/mL | 8190 ng/mL | 1.4% | 100% | CNC(C)C1CC[C@H](N)[C@@H](OC2[C@@H](O)[C@@H](O[C@H]3OC[C@H](O)[C@@H](NC)[C@@H]3O)[C@H](N)C[C@@H]2N)O1.O=S(=O)(O)O (stereo partly drawn)
1180 ng·h/mL |  | 770 ng/mL |  | 4180 ng·h/mL | 8190 ng/mL | 1.4% | 100% | CN[C@@H]1[C@H](O)[C@H](O[C@H]2[C@H](N)C[C@H](N)C(O[C@H]3OC(C(C)N)CC[C@@H]3N)[C@H]2O)OC[C@@H]1O.O=S(=O)(O)O (stereo partly drawn)

— ChEMBL document CHEMBL1148488, “Design, synthesis, and evaluation of a liposaccharide drug delivery agent: application to the gastrointestinal absorption of gentamicin” (J Med Chem, 2004)
